Results taken from the EternaBench riboswitch data.

System: MS2 coat protein
Test: apparent Kd, MS2 coat protein; higher = weaker binding; RNA-MaP array
How it was run: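 In Tris-HCl pH 7.5 buffer with KCl, MgCl2, BSA, DTT, tRNA and Tween20, with or without input ligand, fluorescently labeled MS2 coat protein at 1.5 nM to 3 μM was incubated at room temperature with designed RNAs. The RNAs had been transcribed on an Illumina sequencing chip from sequenced DNA templates, and incubation ran 0.8–1.5 h at the lowest to 10–20 min at the highest concentrations. Apparent Kd is the median of binding-curve fits for individual clusters. Designs measured on fewer than 10 clusters were excluded.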

[1] = designed as: OFF switch for flavin mononucleotide, no ligand
[2] = ligand present: flavin mononucleotide, designed as: OFF switch for flavin mononucleotide
[3] = designed as: ON switch for flavin mononucleotide, no ligand
[4] = ligand present: flavin mononucleotide, designed as: ON switch for flavin mononucleotide
[5] = designed as: OFF switch for tryptophan, no ligand
[6] = ligand present: tryptophan, designed as: OFF switch for tryptophan

Row | Sequence | apparent Kd [1] | apparent Kd [2] | apparent Kd [3] | apparent Kd [4] | further results
1 | AAAUGGGAGGUACGCACCACUACAUGAGGAUCACCCAUGUAUAGAAGGCAGGUCUGGACUCGUCCUGAGGAUAUAUGAUUUGAC | 17.9 nM | 16.5 nM | – | – | –
2 | GUGGCGUAAGGAUAUCGUGGGAAGUGAUGAACGCUCUACUUCGAGAAGGUACAUGAGGAUCACCCAUGUGAGGG | 151 nM | 129 nM | – | – | –
3 | UAUUUUGCGAAGAAGGAAGCCUCACUGGAAUGCUUAGGAUAUUCUCGCGUGGAGCACAUGCACAUGAGGAUCACCCAUGUACCG | – | – | 28.7 nM | 20.1 nM | –
4 | UCGAUAAGAGGAUAUACGUGAUAGUUCUCCUCCCUAUGACUACAUGAGGAUCACCCAUGUAGAAGGCUUAACGG | 6.31 nM | 6.54 nM | – | – | –
5 | UGAAAUUACGGAGGAUAUCUAUUUACAUGAGGAUCACCCAUGUCCCAGCUACUGCUAUUAUCCGCAGAGAAGGCCGGUGAGUCC | – | – | 171 nM | 105 nM | –
6 | AGGAAUAAGACAGGAUAUCGUAAAAUAUAAAACCGAGAAGGGUCACAUGAGGAUCACCCAUGUGUUCCAACGGUGAUCCCUAGA | 64.9 nM | 68.2 nM | – | – | –
7 | AUCAAGUGAGGAUAUCCGUAGACUCCUAAUCAGCGACUCAAGGAGAAGGCACAUGAGGAUCACCCAUGUUAGAU | 19.6 nM | 20.8 nM | – | – | –
8 | GUACGGUUCCAAGGAUAUGAUAGGUGACAUGAGGAUCACCCAUGUGCCGGUGGUGGGAGCGAGGAUCAGAAGGUGGCCAGCGGU | – | – | 60 nM | 45.4 nM | –
9 | GGACGUGGGCAGGAUAUGCGAAUUGAUUGAGCGGCAGAAGGGCCUACAUGAGGAUCACCCAUGUAGAUGCUUAC | 5.4 nM | 11.7 nM | – | – | –
10 | AAAUACGUAAAACAUGAGGAUCACCCAUGUACAUUUAUUACCAGAAGGAGCGCUAAAAGUACCAGCUAGGAUAUGGGAAGCAAC | – | – | 8.05 nM | 5.83 nM | –
11 | UCCUCGUAUUAAGGAUAUAGAAAAGUCACAUGAGGAUCACCCAUGUCUAAGGACGCACUAUGAGUCUAGAAGGUAAUCCGGAAU | – | – | 78.9 nM | 65.5 nM | –
12 | UGCAAUGGGUGAGGAUAUACCCACACACAUGAGGAUCACCCAUGUUUCACAAAGGUGAUGACGCGGUAGAAGGCACAAUCCACU | – | – | 268 nM | 98.1 nM | –
13 | GAACGUAGAGGAUAUACGACAAUGCACUGAUCGACGAGUACACAUGAGGAUCACCCAUGUAGAAGGCUAGGAAU | 7.28 nM | 6.45 nM | – | – | –
14 | AACACGCUGGUAGGAUAUUACAACAUGAUGACUCGUCCAAGAAACAACAUGAGGAUCACCCAUGUUAAGAAGGACCACAAGAAA | 7.13 nM | 7.92 nM | – | – | –
15 | GGAUUAAGCUAGAAGGUACGAUCACCGUGAUGGUAAGGAUAUAGAACGAUGCCGAUUCCAACAUGAGGAUCACCCAUGUUCCUA | – | – | 447 nM | 260 nM | –
16 | AGUAAAAGAGGAUAUACAUGAGGAUCACCCAUGUUGGCGCAGACAAUCGAUGCAUCGAGUAGAAGGCUUUCAAU | 21.3 nM | 17.1 nM | – | – | –
17 | UAAAUCUUACAACACAUGAGGAUCACCCAUGUACGGGCGGGAUAGGAUAUCGAAAUGGUCUCAAACGAGAAGGAUCCUUCUUAU | – | – | 46.7 nM | 27.8 nM | –
18 | UGUAUCUCGCAGAAGGCAGGUUAAGCAACAAACUGAGGAUAUGCGUAUACAUGAGGAUCACCCAUGUUCACUGAUCGCAAAUUC | 14.8 nM | 102 nM | – | – | –
19 | AUAACAGUGUCGGCCGCCACUAGAACACAUGAGGAUCACCCAUGUGGUGGUACCUCCUAAGACGAUAGGACCGGGACCCAUCUAC | – | – | – | – | apparent Kd [5]: 134 nM; apparent Kd [6]: 95.2 nM
20 | AUGCGCUAUAUGGAUACCAGUAUGAUAAUUGACAUGAGGAUCACCCAUGUGAGCUCUACCUACCCUUGGCAGCCAACCCUAUUUG | – | – | – | – | apparent Kd (designed as: ON switch for theophylline, no ligand): 21.9 nM; apparent Kd (ligand present: theophylline, designed as: ON switch for theophylline): 22.9 nM
21 | CAAUGGCAGUUGCAGGAUAUUCGGCCGGACACAUGAGGAUCACCCAUGUAGGUUCUCCCAUGGAUGAAGAAGGGCACAACAGAAAC | – | – | 134 nM | 66.4 nM | –
22 | UAGAAUUAAGGAUAUACAGGAUCCGUACAAAUAUUGAUAGGACAUGAGGAUCACCCAUGUAGAAGGUAAGGCAG | 21.1 nM | 17.2 nM | – | – | –
23 | GUAAAACGGAAGAAGGCGCGGAGUACAGGGUAAAAUCAGGUCACAUGAGGAUCACCCAUGUGGAGCGAGGAUAUUCAUAAGGUA | 24.7 nM | 63.2 nM | – | – | –
24 | AUUUGGCGUAGUGUUGCUCGUGGGAUAAAACGAGGACCGGUACGGCCGCCACUCGAUGAUUAACAUGAGGAUCACCCAUGUAAAU | – | – | – | – | apparent Kd [5]: 24.6 nM; apparent Kd [6]: 104 nM
25 | CGCAAUUCCUGAGGAUAUUGGCAGCGACAUGAGGAUCACCCAUGUGACCAUUUGGUGUUUUGUGUCAAGAAGGCAGCCCAUGAG | 44.9 nM | 33.8 nM | – | – | –
26 | CCUCAAAUGACAUGAGGAUCACCCAUGUAGCGCACAACCGCUAGAAGGACGACAAAGUCUUAUGCGUAGGAUAUAGCGAGCGCG | – | – | 132 nM | 133 nM | –
